Reference: ChEMBL document CHEMBL1275458, “First molecular characterization of group B streptococci with reduced penicillin susceptibility” (2008)
In brackets after ≈: the same amount, converted by molar mass.

What was measured:
Streptococcus pneumoniae = assay: Antimicrobial activity against Streptococcus pneumoniae ATCC 49619 by agar dilution method; type: functional
Outline: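 MIC by agar dilution per CLSI recommendations. The strain is a penicillin-susceptible S. pneumoniae quality-control strain, run alongside the clinical GBS isolates. β-lactams tested were penicillin G, penicillin V, ampicillin, oxacillin, cefazolin, cefepime, cefotaxime, ceftizoxime and meropenem.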

Streptococcus agalactiae [1] = assay: Antimicrobial activity against penicillin-resistant Streptococcus agalactiae B1 by agar dilution method; type: functional
Outline: (§1)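 Agar dilution MICs run per the CLSI recommendation. S. pneumoniae ATCC 49619 was included as the quality control strain. β-lactams tested were penicillin G, penicillin V, ampicillin, oxacillin, cefazolin, cefepime, cefotaxime, ceftizoxime and meropenem. Test strains were S. agalactiae clinical sputum isolates and ATCC strains BAA-611 and 12403.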

Streptococcus agalactiae [2] = assay: Antimicrobial activity against penicillin-resistant Streptococcus agalactiae B6 by agar dilution method; type: functional; outline: as §1
Streptococcus agalactiae [3] = assay: Antimicrobial activity against penicillin-resistant Streptococcus agalactiae B7 by agar dilution method; type: functional; outline: as §1
Streptococcus agalactiae [4] = assay: Antimicrobial activity against penicillin-resistant Streptococcus agalactiae B8 by agar dilution method; type: functional; outline: as §1
Streptococcus agalactiae [5] = assay: Antimicrobial activity against penicillin-resistant Streptococcus agalactiae B10 by agar dilution method; type: functional; outline: as §1
Streptococcus agalactiae [6] = assay: Antimicrobial activity against penicillin-resistant Streptococcus agalactiae B12 by agar dilution method; type: functional; outline: as §1
Streptococcus agalactiae [7] = assay: Antimicrobial activity against penicillin-resistant Streptococcus agalactiae B40 by agar dilution method; type: functional; outline: as §1
Streptococcus agalactiae [8] = assay: Antimicrobial activity against penicillin-resistant Streptococcus agalactiae B60 by agar dilution method; type: functional; outline: as §1
Streptococcus agalactiae [9] = assay: Antimicrobial activity against penicillin-resistant Streptococcus agalactiae B68 by agar dilution method; type: functional; outline: as §1
Streptococcus agalactiae [10] = assay: Antimicrobial activity against penicillin-resistant Streptococcus agalactiae B502 by agar dilution method; type: functional; outline: as §1
Streptococcus agalactiae [11] = assay: Antimicrobial activity against penicillin-resistant Streptococcus agalactiae B503 by agar dilution method; type: functional; outline: as §1
Streptococcus agalactiae [12] = assay: Antimicrobial activity against penicillin-resistant Streptococcus agalactiae B513 by agar dilution method; type: functional; outline: as §1
Streptococcus agalactiae [13] = assay: Antimicrobial activity against penicillin-resistant Streptococcus agalactiae B514 by agar dilution method; type: functional; outline: as §1
Streptococcus agalactiae [14] = assay: Antimicrobial activity against penicillin-resistant Streptococcus agalactiae B516 by agar dilution method; type: functional; outline: as §1
Streptococcus agalactiae [15] = assay: Antimicrobial activity against penicillin-resistant Streptococcus agalactiae ATCC BAA-611 harboring PBP-2X Q557E mutant gene by agar dilution method; type: functional; outline: as §1
Streptococcus agalactiae [16] = assay: Antimicrobial activity against penicillin-resistant Streptococcus agalactiae ATCC BAA-611 harboring PBP-2X V405A mutant gene by agar dilution method; type: functional; outline: as §1
Streptococcus agalactiae [17] = assay: Antimicrobial activity against penicillin-susceptible Streptococcus agalactiae ATCC 12403 by agar dilution method
Streptococcus agalactiae [18] = assay: Antimicrobial activity against penicillin-susceptible Streptococcus agalactiae ATCC BAA-611 by agar dilution method

| Structure (SMILES) | MIC (Streptococcus pneumoniae) | MIC (Streptococcus agalactiae [1]) | MIC (Streptococcus agalactiae [2]) | MIC (Streptococcus agalactiae [3]) | MIC (Streptococcus agalactiae [4]) | MIC (Streptococcus agalactiae [5]) | MIC (Streptococcus agalactiae [6]) | MIC (Streptococcus agalactiae [7]) | MIC (Streptococcus agalactiae [8]) | MIC (Streptococcus agalactiae [9]) | MIC (Streptococcus agalactiae [10]) | MIC (Streptococcus agalactiae [11]) | MIC (Streptococcus agalactiae [12]) | MIC (Streptococcus agalactiae [13]) | MIC (Streptococcus agalactiae [14]) | MIC (Streptococcus agalactiae [15]) | MIC (Streptococcus agalactiae [16]) | MIC (Streptococcus agalactiae [17]) | MIC (Streptococcus agalactiae [18]) |
| --- | --- | --- | --- | --- | --- | --- | --- | --- | --- | --- | --- | --- | --- | --- | --- | --- | --- | --- | --- |
| C[C@@H](O)[C@H]1C(=O)N2C(C(=O)O)=C(S[C@@H]3CN[C@H](C(=O)N(C)C)C3)[C@H](C)[C@H]12 [MEROPENEM] | 0.06 µg/mL (≈ 0.156 µM) | 0.06 µg/mL (≈ 0.156 µM) | 0.06 µg/mL (≈ 0.156 µM) | 0.25 µg/mL (≈ 0.652 µM) | 0.12 µg/mL (≈ 0.313 µM) | 0.06 µg/mL (≈ 0.156 µM) | 0.25 µg/mL (≈ 0.652 µM) | 0.06 µg/mL (≈ 0.156 µM) | 0.12 µg/mL (≈ 0.313 µM) | 0.12 µg/mL (≈ 0.313 µM) | 0.25 µg/mL (≈ 0.652 µM) | 0.12 µg/mL (≈ 0.313 µM) | 0.25 µg/mL (≈ 0.652 µM) | 0.25 µg/mL (≈ 0.652 µM) | 0.12 µg/mL (≈ 0.313 µM) | 0.12 µg/mL (≈ 0.313 µM) | 0.12 µg/mL (≈ 0.313 µM) | 0.03 µg/mL (≈ 0.0782 µM) | 0.03 µg/mL (≈ 0.0782 µM) |
| Cc1nnc(SCC2=C(C(=O)O)N3C(=O)[C@@H](NC(=O)Cn4cnnn4)[C@H]3SC2)s1 [CEFAZOLIN] | 1 µg/mL (≈ 2.2 µM) | 2 µg/mL (≈ 4.4 µM) | 1 µg/mL (≈ 2.2 µM) | 0.5 µg/mL (≈ 1.1 µM) | 1 µg/mL (≈ 2.2 µM) | 1 µg/mL (≈ 2.2 µM) | 1 µg/mL (≈ 2.2 µM) | 1 µg/mL (≈ 2.2 µM) | 1 µg/mL (≈ 2.2 µM) | 0.5 µg/mL (≈ 1.1 µM) | 0.5 µg/mL (≈ 1.1 µM) | 0.5 µg/mL (≈ 1.1 µM) | 1 µg/mL (≈ 2.2 µM) | 1 µg/mL (≈ 2.2 µM) | 0.5 µg/mL (≈ 1.1 µM) | 2 µg/mL (≈ 4.4 µM) | 0.5 µg/mL (≈ 1.1 µM) | 0.12 µg/mL (≈ 0.264 µM) | 0.12 µg/mL (≈ 0.264 µM) |
| CO/N=C(\C(=O)N[C@@H]1C(=O)N2C(C(=O)[O-])=C(C[N+]3(C)CCCC3)CS[C@H]12)c1csc(N)n1 [CEFEPIME] | 0.03 µg/mL (≈ 0.0624 µM) | 0.5 µg/mL (≈ 1.04 µM) | 0.25 µg/mL (≈ 0.52 µM) | 0.25 µg/mL (≈ 0.52 µM) | 0.5 µg/mL (≈ 1.04 µM) | 0.25 µg/mL (≈ 0.52 µM) | 0.5 µg/mL (≈ 1.04 µM) | 0.25 µg/mL (≈ 0.52 µM) | 0.25 µg/mL (≈ 0.52 µM) | 0.5 µg/mL (≈ 1.04 µM) | 0.5 µg/mL (≈ 1.04 µM) | 0.25 µg/mL (≈ 0.52 µM) | 1 µg/mL (≈ 2.08 µM) | 0.5 µg/mL (≈ 1.04 µM) | 0.5 µg/mL (≈ 1.04 µM) | 0.5 µg/mL (≈ 1.04 µM) | 0.5 µg/mL (≈ 1.04 µM) | 0.06 µg/mL (≈ 0.125 µM) | 0.06 µg/mL (≈ 0.125 µM) |
| CC1(C)S[C@@H]2[C@H](NC(=O)[C@H](N)c3ccccc3)C(=O)N2[C@H]1C(=O)O [AMPICILLIN] | 0.12 µg/mL (≈ 0.343 µM) | 0.12 µg/mL (≈ 0.343 µM) | 0.12 µg/mL (≈ 0.343 µM) | 0.12 µg/mL (≈ 0.343 µM) | 0.5 µg/mL (≈ 1.43 µM) | 0.12 µg/mL (≈ 0.343 µM) | 0.25 µg/mL (≈ 0.715 µM) | 0.12 µg/mL (≈ 0.343 µM) | 0.25 µg/mL (≈ 0.715 µM) | 0.5 µg/mL (≈ 1.43 µM) | 0.5 µg/mL (≈ 1.43 µM) | 0.5 µg/mL (≈ 1.43 µM) | 0.5 µg/mL (≈ 1.43 µM) | 0.5 µg/mL (≈ 1.43 µM) | 0.25 µg/mL (≈ 0.715 µM) | 0.12 µg/mL (≈ 0.343 µM) | 0.25 µg/mL (≈ 0.715 µM) | 0.12 µg/mL (≈ 0.343 µM) | 0.12 µg/mL (≈ 0.343 µM) |
